≈ marks a conversion by molar mass, not a printed value.
Legend:
[1] = test system: Staphylococcus haemolyticus; test: Antibacterial activity against Staphylococcus haemolyticus OCC 2223 after 18 hrs; format: functional; details: OCC 2223, 18 h
Method in brief: (§1)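 Broth microdilution in Nutrient Broth No. 2. Ethanol stocks were diluted in broth to 0.01–128 µg/ml for triclosan and 0.25–256 µg/ml for glycosides. Overnight 37°C NB2 cultures were diluted 1 in 10^4 in saline and added to the wells. Plates were incubated at 37°C with OD read every 15 min after agitation. MIC was the lowest concentration giving no OD increase at 18 h.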

[2] = test system: Escherichia coli; test: Antibacterial activity against Escherichia coli OCC 122 after 18 hrs; format: functional; details: OCC 122, 18 h
Method in brief: (§2)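 Broth microdilution in Nutrient Broth No. 2; stocks in ethanol diluted to 0.01–128 µg/ml (triclosan) or 0.25–256 µg/ml (glycosides). Overnight 37 °C NB2 cultures diluted 1 in 10^4 in saline and added to the dilutions. Incubation at 37 °C with agitation, OD read every 15 min; MIC is the lowest concentration preventing any OD rise after 18 h.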

[3] = test system: Salmonella enteritidis; test: Antibacterial activity against Salmonella enterica subspecies enterica serotype Enteritidis 13076 after 18 hrs; format: functional, Salmonella enterica subsp. enterica serovar Enteritidis; details: Salmonella enterica, 13076, 18 h; method in brief: as §2
[4] = test system: Streptococcus viridans; test: Antibacterial activity against Streptococcus viridans OCC 234 after 18 hrs; format: functional; details: OCC 234, 18 h; method in brief: as §1
[5] = test system: Staphylococcus saprophyticus; test: Antibacterial activity against Staphylococcus saprophyticus ATCC 15305 after 18 hrs; format: functional; details: ATCC 15305, 18 h; method in brief: as §1
[6] = test system: Staphylococcus aureus; test: Antibacterial activity against Staphylococcus aureus OCC 104 after 18 hrs; format: functional; details: OCC 104, 18 h; method in brief: as §2
[7] = test system: Escherichia coli; test: Antibacterial activity against Escherichia coli ATCC 10536 after 18 hrs; format: functional; details: ATCC 10536, 18 h; method in brief: as §2
[8] = Antibacterial activity against Salmonella enterica subspecies enterica serotype Poona NCTC 4840 after 18 hrs; format: functional, Salmonella enterica subsp. enterica serovar Poona; details: NCTC 4840, 18 h; method in brief: as §2
[9] = test system: Escherichia coli; test: Antibacterial activity against Escherichia coli ATCC 35218 after 18 hrs; format: functional; details: ATCC 35218, 18 h; method in brief: as §2
[10] = Antibacterial activity against Enterobacter cloacae ATCC 13047 after 18 hrs; format: functional, Enterobacter cloacae subsp. cloacae; details: ATCC 13047, 18 h; method in brief: as §2
[11] = test system: Klebsiella aerogenes; test: Antibacterial activity against Klebsiella aerogenes NCTC 8167 after 18 hrs; format: functional; details: NCTC 8167, 18 h; method in brief: as §2
[12] = test system: Staphylococcus epidermidis; test: Antibacterial activity against Staphylococcus epidermidis ATCC 14990 after 18 hrs; format: functional; details: ATCC 14990, 18 h; method in brief: as §2
[13] = test system: Aeromonas hydrophila; test: Antibacterial activity against Aeromonas hydrophila OCC 778 after 18 hrs; format: functional; details: OCC 778, 18 h; method in brief: as §2
[14] = test system: Pseudomonas aeruginosa; test: Antibacterial activity against Pseudomonas aeruginosa ATCC 27853 after 18 hrs; format: functional; details: ATCC 27853, 18 h; method in brief: as §2
[15] = Antibacterial activity against Salmonella enterica subspecies enterica serotype Pullorum OCC 273 after 18 hrs; format: functional, Salmonella enterica subsp. enterica serovar Pullorum; details: OCC 273, 18 h; method in brief: as §2
[16] = test system: Streptococcus pneumoniae; test: Antibacterial activity against Streptococcus pneumoniae 6305 after 18 hrs; format: functional; details: Streptococcus pneumoniae, 6305, 18 h; method in brief: as §1
[17] = test system: Citrobacter freundii; test: Antibacterial activity against Citrobacter freundii OCC 851 after 18 hrs; format: functional; details: OCC 851, 18 h; method in brief: as §2
[18] = test system: Serratia marcescens; test: Antibacterial activity against Serratia marcescens OCC 217 after 18 hrs; format: functional; details: OCC 217, 18 h; method in brief: as §2
[19] = test system: Streptococcus pneumoniae; test: Antibacterial activity against Streptococcus pneumoniae ATCC 49619 after 18 hrs; format: functional; details: ATCC 49619, 18 h; method in brief: as §1
[20] = test system: Bacillus subtilis; test: Antibacterial activity against Bacillus subtilis NCTC 10073 after 18 hrs; format: functional; details: NCTC 10073, 18 h; method in brief: as §2
[21] = test system: Escherichia coli; test: Antibacterial activity against Escherichia coli NCTC 13216 after 18 hrs; format: functional; details: NCTC 13216, 18 h; method in brief: as §2
[22] = test system: Salmonella enterica subsp. enterica serovar Abony; test: Antibacterial activity against Salmonella enterica subspecies enterica serotype Abony NCTC 6017 after 18 hrs; format: functional; details: NCTC 6017, 18 h; method in brief: as §2
[23] = test system: Staphylococcus aureus; test: Antibacterial activity against Staphylococcus aureus ATCC 6538 after 18 hrs; format: functional; details: ATCC 6538, 18 h; method in brief: as §2
[24] = test system: Bacillus cereus; test: Antibacterial activity against Bacillus cereus ATCC 14579 after 18 hrs; format: functional; details: ATCC 14579, 18 h; method in brief: as §2
[25] = test system: Staphylococcus epidermidis; test: Antibacterial activity against Staphylococcus epidermidis ATCC 12228 after 18 hrs; format: functional; details: ATCC 12228, 18 h; method in brief: as §2
[26] = test system: Staphylococcus aureus; test: Antibacterial activity against Staphylococcus aureus ATCC 9144 after 18 hrs; format: functional; details: ATCC 9144, 18 h; method in brief: as §2
[27] = test system: Hafnia alvei; test: Antibacterial activity against Hafnia alvei 13337 after 18 hrs; format: functional; details: Hafnia alvei, 13337, 18 h; method in brief: as §2
[28] = Antibacterial activity against Salmonella enterica subspecies enterica serotype Indiana OCC 597 after 18 hrs; format: functional, Salmonella enterica subsp. enterica serovar Indiana; details: OCC 597, 18 h; method in brief: as §2

For O[C@@H]1[C@H](Oc2cc(Cl)ccc2Oc2ccc(Cl)cc2Cl)OC[C@@H](O)[C@H]1O, the MIC [1] was 128 µg/mL (≈ 304 µM), the MIC [2] was 8 to 32 µg/mL (≈ 19 to 75.9 µM) and the MIC [3] was 32 to 64 µg/mL (≈ 75.9 to 152 µM). For the same compound, the MIC [4] was 128 µg/mL (≈ 304 µM), the MIC [5] was 64 µg/mL (≈ 152 µM) and the MIC [6] was 4 to 8 µg/mL (≈ 9.49 to 19 µM). For the same compound, the MIC [7] was 8 to 32 µg/mL (≈ 19 to 75.9 µM), the MIC [8] was 32 to 64 µg/mL (≈ 75.9 to 152 µM) and the MIC [9] was 8 to 32 µg/mL (≈ 19 to 75.9 µM). The MIC [10] was 16 µg/mL (≈ 37.9 µM), the MIC [11] was 32 µg/mL (≈ 75.9 µM) and the MIC [12] was 8 to 16 µg/mL (≈ 19 to 37.9 µM). For the same compound, the MIC [13] was > 256 µg/mL, the MIC [14] was > 256 µg/mL and the MIC [15] was 32 to 64 µg/mL (≈ 75.9 to 152 µM). The MIC [16] was 64 µg/mL (≈ 152 µM), the MIC [17] was 64 µg/mL (≈ 152 µM) and the MIC [18] was > 256 µg/mL. The MIC [19] was 64 µg/mL (≈ 152 µM), the MIC [20] was 128 µg/mL (≈ 304 µM) and the MIC [21] was 8 to 32 µg/mL (≈ 19 to 75.9 µM). The MIC [22] was 32 to 64 µg/mL (≈ 75.9 to 152 µM), the MIC [23] was 4 to 8 µg/mL (≈ 9.49 to 19 µM) and the MIC [24] was 128 µg/mL (≈ 304 µM). The MIC [25] was 8 to 16 µg/mL (≈ 19 to 37.9 µM), the MIC [26] was 4 to 8 µg/mL (≈ 9.49 to 19 µM) and the MIC [27] was 4 µg/mL (≈ 9.49 µM). For the same compound, the MIC [28] was 32 to 64 µg/mL (≈ 75.9 to 152 µM).

— ChEMBL document CHEMBL4325893, “Synthesis and antibacterial profiles of targeted triclosan derivatives” (2019)
